Source: PubChem BioAssay
Dynein transport: dynein cargo transport inhibition; z-score, hits read low; actives 0.47% (n = 220,000); AID 1381; 3617.4 mouse cells, GR-EGFP nuclear translocation imaging; test concentration mostly 20 µM; stimulated with dexamethasone, 1 µM; active compounds read low;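 active = plate z-score of nuclear minus cytoplasmic receptor signal below a set negative limit, without overly bright fluorescence or cell loss, cut at about -3.5 in these data, passing the limit was not always enough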;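 also: z-score of nuclear minus cytoplasmic ring GR-EGFP intensity difference per well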
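Buffer or medium: tetracycline-free induction medium containing charcoal-stripped FBS / Reagent: dexamethasone agonist, 1.0 µM final, for 30 min / Technique: automated 10x imaging of fixed Hoechst-stained cells / Times: induction 48 h, compound 1 h, agonist 30 min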
Autophagy mod: alters autophagy in cells; MEF GFP-LC3 puncta imaging; test concentration mostly 10 µM; calls only at 10 µM (by protocol); actives 0.98% (n = 190,000); AID 463193;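 active = percentage of spot-positive cells more than 3 SD above its plate mean, without a fluorescence outlier flag or 80% toxicity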;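 also: spot-positive cell cutoff set from DMSO-treated cells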
PERK inhibitor: blocks human PERK kinase | AID 1416 | Q9NZJ5 | actives 0.17% (n = 220,000) | inhibition, % at 5.6 µM | CHO PERK-DD fusion, SEAP luminescence translation reporter;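 active = inhibition above the mean inhibition of all tested compounds plus 3 SD, set separately per screening campaign, cut at about 2.9% in these data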;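 also: PERK kinase domain activated by AP20187 dimerizer at 100 nM; 0% = DMSO with dimerizer and 100% = rapamycin at 8.4 µM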
INS promoter inh: TRM-6 insulin promoter activity inhibition; TRM-6 cells, insulin promoter-eGFP reporter, imaging; reporter expression induced with tamoxifen; AID 1273; inhibition, % at 2 µM; actives 0.9% (n = 130,000);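 active = inhibition above the mean plus 3 SD, with well images judged a real hit on visual review, cut at about 60% in these data, passing the limit was not always enough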
Ins promoter up: MIN6 insulin promoter up-regulation. MIN6 insulin promoter-GFP reporter, high-content imaging; active compounds read high. z-score at 5 µM. actives 0.3% (n = 190,000);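 active = z-score above 3 at 5 µM with at least 500 cells counted in the well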
An asterisk follows results filed as active. Rows were chosen to be rich in hits. Some 2.1% of all compounds tested hit in one or more screens of this group.

What do the screens show for `O=C(N/N=C/C=C/c1ccco1)c1cccnc1`?
Dynein transport: -0.87; Autophagy mod: inactive; PERK inhibitor: 1; INS promoter inh: 100*; Ins promoter up: -0.71

What do the screens show for `Cc1cc(N)ccc1-n1c(C)ccc1C`?
Dynein transport: 0.78; Autophagy mod: inactive; PERK inhibitor: 0

What do the screens show for `COc1ccc(NC2=Nc3ccccc3N3C2=Nc2c(c(C)nn2-c2ccc(C)cc2)C3c2cccnc2)cc1` (stereo not given)?
Dynein transport: 0.25; Autophagy mod: inactive; PERK inhibitor: -1; INS promoter inh: 38; Ins promoter up: 3.1*

What do the screens show for `COCc1cc(C)nc(OCC(=O)N/N=C/c2ccc(C)o2)c1C#N`?
Dynein transport: 1.8; Autophagy mod: inactive; PERK inhibitor: 0; INS promoter inh: -6; Ins promoter up: -0.15

Results for COc1ccc(S(=O)(=O)Nc2cc3c(cc2C(C)=O)OCO3)cc1 ?
Dynein transport: -1.2; Autophagy mod: inactive; PERK inhibitor: 0; Ins promoter up: -1.4

How did NC(=S)Nc1ncc(CCN2CCOCC2)c(-c2ccc(F)cc2)n1 do in these assays?
Dynein transport: 1.4; Autophagy mod: inactive; PERK inhibitor: 0; Ins promoter up: 1.3

How did Cc1ccc(S(=O)(=O)NCCCN2CCOCC2)cc1C do in these assays?
Dynein transport: -0.79; Autophagy mod: inactive; PERK inhibitor: 1; INS promoter inh: -41

How did Cc1cnc(Sc2ncccc2[N+](=O)[O-])nc1 do in these assays?
Dynein transport: 0.41; Autophagy mod: inactive; PERK inhibitor: 0; INS promoter inh: -3

How did CCCn1c(=NC(=O)c2c(-c3c(F)cccc3Cl)noc2C)c(C(=O)OCC)cc2c(=O)n3ccccc3nc21 do in these assays?
Dynein transport: -0.068; Autophagy mod: active; PERK inhibitor: 1; INS promoter inh: -9; Ins promoter up: 0.51

How did CCCNC(=O)N1CCC(C(=O)c2ccc(Cl)cc2)CC1 do in these assays?
Dynein transport: 1.9; Autophagy mod: inactive; PERK inhibitor: 0; INS promoter inh: 29; Ins promoter up: 3.8*

How did Cc1cccc(NC(=S)NNC(=O)c2ccco2)c1 do in these assays?
Dynein transport: -0.17; Autophagy mod: inactive; PERK inhibitor: 3.1*; INS promoter inh: -12; Ins promoter up: 0.46

What do the screens show for `CCCCNC(=O)CSc1nc2ccsc2c(=O)n1CCCC(=O)NCCc1ccc(S(N)(=O)=O)cc1`?
Dynein transport: -0.4; Autophagy mod: inactive; PERK inhibitor: 1; INS promoter inh: 41; Ins promoter up: 0.34

Results for O=C(C1=NN[C@@H]2C(=O)N(Cc3ccccc3)C(=O)[C@H]12)c1ccc([N+](=O)[O-])cc1 ?
Dynein transport: 0.9; PERK inhibitor: -1; Ins promoter up: -0.57

What do the screens show for `CCn1cc(C2=NC(C)CO2)c2ccccc21` (stereo not given)?
Dynein transport: -0.42; Autophagy mod: inactive; PERK inhibitor: -2; INS promoter inh: 84*

Results for CCOC(=O)C1=C(C)NC2=C(C(=O)CC(C)(C)C2)C1c1coc2ccccc2c1=O (stereo not given) ?
Dynein transport: -0.81; Autophagy mod: inactive; PERK inhibitor: -1; INS promoter inh: -447; Ins promoter up: 0.01

How did CCOc1ccc(NC(=O)c2cn(CC(C)C)c(=O)c3c2c2ccccc2n3C)cc1 do in these assays?
Dynein transport: 0.49; Autophagy mod: active; PERK inhibitor: 1; INS promoter inh: -20; Ins promoter up: 0.39

How did Cc1ccc(C(C(=O)NCc2ccco2)N(C(=O)CNC(=O)c2cccs2)c2c(C)cccc2C)cc1 (stereo not given) do in these assays?
Dynein transport: 0.12; Autophagy mod: inactive; PERK inhibitor: 0; Ins promoter up: 0.07

How did Cc1cc(NC(=O)c2ccc3c(c2)C(=O)N(C2CCCCC2)C3=O)no1 do in these assays?
Dynein transport: 1.8; Autophagy mod: active; PERK inhibitor: 1; INS promoter inh: -7; Ins promoter up: 0.31

How did CN1CCN(Cc2nc(N)nc(Nc3ccc4c(c3)OCCO4)n2)CC1 do in these assays?
Dynein transport: 1.3; Autophagy mod: inactive; PERK inhibitor: 1; Ins promoter up: 4.7*

Results for COC(=O)C1C(O)=C(C(C)=Nc2cccc3ccccc23)C(=O)CC1(C)C (stereo not given) ?
Dynein transport: 0.03; PERK inhibitor: 0; Ins promoter up: -0.46

What do the screens show for `CC(=O)Nc1ccc(NS(=O)(=O)c2cc([N+](=O)[O-])ccc2C)cc1`?
Dynein transport: -0.028; Autophagy mod: inactive; PERK inhibitor: 0; INS promoter inh: 24; Ins promoter up: 1.3

What do the screens show for `CCOC(=O)C(C)Sc1ccc2nnc(CCNS(=O)(=O)c3ccccc3)n2n1` (stereo not given)?
Dynein transport: 0.49; Autophagy mod: inactive; PERK inhibitor: 1; Ins promoter up: -0.34

What do the screens show for `COc1ccc(/C(O)=C/c2nc3ccccc3n(-c3ccccc3)c2=O)cc1`?
Dynein transport: -0.23; Autophagy mod: active; PERK inhibitor: 0; INS promoter inh: -17

Results for Cc1cs/c(=N\N=C2CCCCC2)n1Cc1ccco1 ?
Dynein transport: 0.38; Autophagy mod: inactive; PERK inhibitor: 0; INS promoter inh: 25; Ins promoter up: 0.19

Results for CCN1CCN(CCNC(=O)c2ccc(/C=C3\Sc4ccccc4N(Cc4ccccc4F)C3=O)cc2)CC1 ?
Dynein transport: 0.22; Autophagy mod: active; PERK inhibitor: -1; INS promoter inh: -45; Ins promoter up: -0.91

What do the screens show for `C/C(=N\O)C(C)Oc1ccc(Cl)cc1` (stereo not given)?
Dynein transport: -0.11; Autophagy mod: inactive; PERK inhibitor: 1; INS promoter inh: -19; Ins promoter up: 0.23

What do the screens show for `CN(C)C1=NC(=O)/C(=C\c2ccccc2)S1`?
Dynein transport: -0.35; Autophagy mod: active; PERK inhibitor: 1; INS promoter inh: 41; Ins promoter up: -0.23

How did CCOC(=O)c1ccc(NC(=O)CSc2nnc(-c3cccs3)n2C)cc1 do in these assays?
Dynein transport: -0.59; Autophagy mod: inactive; PERK inhibitor: 0; INS promoter inh: -91; Ins promoter up: 1.1

Results for O=C(NNC1=Nc2cccc3cccc1c23)c1ccc(Br)cc1 ?
Dynein transport: -1.4; Autophagy mod: inactive; PERK inhibitor: 1; INS promoter inh: -49

Results for CCN1CC(c2ccccc2)C(c2ccc(Cl)cc2)=N1 (stereo not given) ?
Dynein transport: 0.36; Autophagy mod: inactive; PERK inhibitor: 0; INS promoter inh: 28; Ins promoter up: -0.73

What do the screens show for `NC(=O)C1(c2ccccc2)CCOCC1`?
Dynein transport: -0.44; Autophagy mod: active; PERK inhibitor: 0; INS promoter inh: 15; Ins promoter up: 1.2

What do the screens show for `COc1cc(NC(=O)c2ccc(-c3ccc(Br)cc3)o2)ccc1NC(=O)C(C)C`?
Dynein transport: -0.8; Autophagy mod: active; PERK inhibitor: -1; INS promoter inh: -16; Ins promoter up: -1.4

How did COc1ccccc1NC(=O)CC(=O)CSc1nnc(-c2ccc(C)cc2)n1C do in these assays?
Dynein transport: 0.33; Autophagy mod: inactive; PERK inhibitor: 2; Ins promoter up: 0.03
